# TbMetRS inhib = blocks T. brucei methionyl-tRNA synthetase activity. inhibition, % at 11.9 µM. AID 624268. actives 0.4% (n = 360,000). purified T. brucei MetRS, ATP depletion, Kinase-Glo luminescence;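 active means inhibition above a per-plate cutoff of the control wells' mean inhibition plus 3 SD, cut at about 5.5% in these data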
#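 System: purified T. brucei MetRS enzyme / Detection: Kinase-Glo luciferase luminescence reporting remaining unconsumed ATP / Medium: HEPES buffer with MgCl2, KCl, DTT, spermine, BSA, pyrophosphatase / Replication: singlicate, one well per compound / Evaluation: percent inhibition relative to median high and low control wells / Schedule: 2 h aminoacylation at 25 °C after 15 min preincubation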
# p-CIP stab down = compounds decreasing mouse p/CIP protein stability. decrease of EGFP signal, % at 10 µM. F442A p/CIP-EGFP cells, EGFP fluorescence, 16 h. actives 0.01% (n = 290,000). Q05BA5. AID 1984;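 active means EGFP signal decrease of at least 30% at 10 µM or well 3 SD below plate mean, unless failing retest; inactive means the rest, including hits failing retest or dose response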
# PHOSPHO1 block = PHOSPHO1 (human) inhibition. recombinant PHOSPHO1, absorbance phosphatase assay. inhibition, % at 13.3 µM. actives 1.1% (n = 290,000). AID 1565; in the data active means inhibition above about 60%
# Target sequence (Q8TCT1 whole entry, looked up): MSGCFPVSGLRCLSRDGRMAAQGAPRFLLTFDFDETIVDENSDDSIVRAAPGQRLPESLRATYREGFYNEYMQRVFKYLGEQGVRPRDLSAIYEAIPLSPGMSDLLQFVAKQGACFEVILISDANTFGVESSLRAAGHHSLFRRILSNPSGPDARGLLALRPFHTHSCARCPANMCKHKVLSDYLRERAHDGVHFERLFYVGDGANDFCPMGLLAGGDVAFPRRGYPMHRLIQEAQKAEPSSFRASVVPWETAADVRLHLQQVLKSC
# APOBEC3A inh = inhibitors of human APOBEC3A DNA deaminase. inhibition, % at 20 µM. recombinant A3A, FAM/TAMRA ssDNA deamination fluorescence. P31941. actives 0.41% (n = 330,000);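 active means at least 40% inhibition at 20 µM here, with at most 30% in a related deaminase screen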
# Target sequence (P31941 whole entry, looked up): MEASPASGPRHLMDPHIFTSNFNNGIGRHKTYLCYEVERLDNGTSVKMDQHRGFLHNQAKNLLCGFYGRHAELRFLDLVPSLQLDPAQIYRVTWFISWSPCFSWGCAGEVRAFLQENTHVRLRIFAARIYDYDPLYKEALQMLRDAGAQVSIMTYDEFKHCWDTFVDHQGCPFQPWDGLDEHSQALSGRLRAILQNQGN
# A3G deaminase = blocks human APOBEC3G single-stranded DNA deamination. AID 493012. recombinant A3G, ssDNA deamination FAM/TAMRA fluorescence. Q9HC16. inhibition, % at 20 µM. actives 0.28% (n = 330,000);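 active means inhibition of at least 40% at 20 µM, with no more than 30% in the related APOBEC3A deaminase screen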
# A number is an active result; . = inactive; / = not tested or not shown. Hits are enriched below; roughly 1.8% of the tested compounds scored in any of these assays.
SMILES,TbMetRS inhib,p-CIP stab down,PHOSPHO1 block,APOBEC3A inh,A3G deaminase
Cc1nc2sc(C(c3ccccc3)N3CCN(C)CC3)c(O)n2n1 (stereo not given),.,.,.,.,.
Cn1nnnc1SCC(=O)N1N=C(c2ccc(Cl)cc2)CC1c1ccco1 (stereo not given),.,/,/,.,.
Clc1ccc(N=c2ssnc2Cl)nc1,.,.,92,.,.
O=C(NNC(=O)c1ccc(Cl)cc1Cl)Nc1ccccc1,.,.,.,.,.
CCOC(=O)c1c(C2COc3ccccc3O2)csc1NC(=O)c1ccco1 (stereo not given),.,.,86,.,.
COc1cc(C(=S)N2CCCC2)ccc1OCc1ccc(C)cc1,.,.,.,.,.
CC1(N=Cc2cc(Cl)ccc2O)COP(=O)(Nc2ccccc2)OC1 (stereo not given),.,/,/,/,/
Fc1ccc(/C=N/n2c(-c3cccs3)n[nH]c2=S)cc1,.,.,71,.,.
N#Cc1cc2c(nc1SCc1nc3ccccc3[nH]1)CCC2,/,.,74,.,.
COCCNC(=O)C1(C)CCCN(Cc2cc(-c3ccccc3)on2)C1 (stereo not given),.,/,/,/,/
Cc1ccc(CNC(=O)CCC2CCCN(Cc3cc4ccccc4o3)C2)o1 (stereo not given),.,.,.,.,.
COC(=O)C1=C(N)Oc2cc(C)n(C)c(=O)c2C1c1ccc(Cl)c(Cl)c1 (stereo not given),.,.,.,.,.
S=c1[nH]nc(-c2ccccc2)n1Cc1ccccc1,.,.,105,.,.
O=C(CSc1ncn[nH]1)N1N=C2/C(=C/c3ccco3)CCCC2C1c1ccco1 (stereo not given),.,.,87,.,.
COc1ccc(N2CSC3=C(C#N)C(c4cc(OC)c(OC)cc4OC)CC(=O)N3C2)c(OC)c1 (stereo not given),.,.,93,.,.
O=C(CCCn1c(=S)[nH]c2cc3c(cc2c1=O)OCO3)N1CCN(c2ccccc2)CC1,.,.,69,.,.
Cc1ccc(-c2nn3c(C)nnc3s2)cc1NC(=O)c1ccc(-c2ccc(Cl)cc2Cl)o1,.,.,.,43,.
N#CC1=C(N)Oc2cc3ccccc3cc2C1c1cccnc1 (stereo not given),.,.,.,.,.
CCCCCCc1c(O)nc(SCCN2CCOCC2)[nH]c1=O,.,.,67.6,.,.
O=c1[nH]cnc2c1ccn2C1OC(CO)C(O)C1O (stereo not given),.,/,/,/,/
CCOc1ccc(NC(=O)CCNS(=O)(=O)c2ccc3c(c2)CCC(=O)N3)cc1,.,.,.,.,.
CCN(Cc1ccccc1)C(=O)Cn1cc(S(=O)(=O)NC)c(S(=O)(=O)NC)c1,.,.,.,.,.
CC(=O)c1ccc(NCC(=O)N2CCN(c3ccccc3)CC2)cc1,.,.,98,.,.
N#Cc1ccc(COC(=O)CSc2nnc(C3CCCCC3)n2N)cc1,.,.,.,.,.
C=CCNc1sc(C(=O)c2ccc(Br)s2)c(N)c1C#N,.,.,81.6,.,.
SMILES,TbMetRS inhib,p-CIP stab down,PHOSPHO1 block,APOBEC3A inh,A3G deaminase
OC(COc1ccccc1)CSc1ncn[nH]1 (stereo not given),.,.,.,.,.
CCc1nnc(NC(=O)CSc2nnc(COc3ccccc3C)o2)s1,.,.,97,.,.
Cc1nnc(SCC(=O)Nc2nc(-c3ccccc3)cs2)n1N,.,.,69,.,.
c1ccc(CNc2nc(NCc3ccccc3)c3ccccc3n2)cc1,6.5,.,.,.,.
Cc1ccccc1N(CC(=O)NC1CCCCC1)C(=O)CNC(=O)c1cccs1,.,.,.,.,.
Nn1cc(-c2ccccc2)nc1SCC(=O)NC1CCS(=O)(=O)C1 (stereo not given),.,.,88,.,.
O=C(CCCn1c(=S)[nH]c2cc3c(cc2c1=O)OCO3)N1CCc2ccccc2C1,.,.,.,.,.
CCOc1ccc(CNc2ccc3c(c2)ncn3C)cc1,.,.,.,.,.
CCOc1ccccc1N1CSC2=C(C#N)C(c3c(OC)ccc4ccccc34)CC(=O)N2C1 (stereo not given),.,.,92,.,.
CC(C)CNC(=S)NNC(=O)c1ccc2c(c1)OCO2,.,.,62,.,.
COc1ccc(-n2c(SCC(=O)Nc3ccc4c(c3)OCO4)nc3c(c2=O)SCC3)cc1,.,.,61,.,.
CCOC(=O)C(C)On1c(-c2ccc(Cl)cc2)nc2ccc([N+](=O)[O-])cc21 (stereo not given),.,.,102,.,.
O=C(CSc1nc2ccccc2[nH]1)N1c2ccccc2Sc2ccccc21,.,.,.,.,.
N#Cc1c(Nc2ccccc2)sc(C(=O)c2ccccc2)c1N,.,.,.,.,.
Cc1ccc(/C=C/C(=O)OCn2nnc3ccccc3c2=O)o1,.,.,.,.,.
CCN(CC)S(=O)(=O)c1ccc(N2CCOCC2)c(NC(=O)c2ccc(F)cc2)c1,.,.,.,.,.
Clc1nssc1=Nc1nncs1,.,/,/,.,71
CCN(CC)c1ccc(NC(=O)Nc2ccccc2)cc1,.,.,/,.,.
CCN(Cc1ccccc1)C(c1cc2cc(C)ccc2[nH]c1=O)c1nnnn1CCOC (stereo not given),.,.,74,.,.
Cc1ccccc1N(CC(=O)Nc1ccc(S(=O)(=O)N2CCOCC2)cc1)S(C)(=O)=O,.,.,63,.,.
Cc1c(Cl)c(C(=O)NNC(=S)Nc2ccccc2)nn1C,.,.,66,.,.
S=c1nn[nH]n1C12CC3CC(CC(C3)C1)C2,.,.,102,.,.
COCCNC(=O)C(=O)N/N=C/c1cccs1,.,.,65,.,.
CCOC(=O)C1CCN(C(=O)c2ccc3c(c2)NC(=O)/C(=C\c2ccc(C)cc2)S3)CC1,.,.,70,.,.
CCCCn1c(N)c(N(CC)C(=O)c2c(CC)noc2C)c(=O)[nH]c1=O,.,/,/,.,.
SMILES,TbMetRS inhib,p-CIP stab down,PHOSPHO1 block,APOBEC3A inh,A3G deaminase
Clc1cc2c(c(CSc3nc4ccccc4n4cccc34)c1)OCOC2,.,.,.,.,.
C=CCc1cccc(CNc2nc3ccccc3n2CC)c1O,40,.,.,.,.
COc1ccccc1OP(=O)(O)Oc1ccccc1OC,.,.,.,.,.
COc1ccc(NC(=O)COC(=O)CCSc2ccccc2)cc1,.,/,/,.,.
O=C(CSc1nc2ccccc2[nH]1)c1ccc(Cl)s1,.,.,103,.,.
Cc1cc(C)c2c(=O)n(CC(=O)NCCCN3CCN(c4ccccc4F)CC3)sc2n1,/,.,.,.,53
CCCc1[nH]nc2c1C(c1ccc(OC(=O)N3CCOCC3)cc1)C(C#N)=C(N)O2 (stereo not given),.,.,63,.,.
O=C(Cc1ccccc1)NCc1ccc2c(c1)OCO2,.,.,.,.,.
CC(=O)Nc1ccc(S(=O)(=O)NCCSCc2ccc(Cl)cc2Cl)cc1,13,.,.,.,.
Cc1cccc(NC(=O)c2ccc(F)c(S(=O)(=O)N3CCC4(CC3)OCCO4)c2)c1,.,.,65,.,.
Cc1ccc2cc(CN(CC3CCCO3)C(=S)Nc3ccccc3)c(=O)[nH]c2c1 (stereo not given),.,.,.,.,.
CCc1nnc(NC(=O)c2cc(-c3ccccn3)nc3ccc(Br)cc23)s1,.,.,72,.,.

# Assay outcomes from PubChem.
